# This is a sample that favours compounds with a hit; in the whole collection about 1.5% have one here.
# S100A4 inh HTS = inhibitors of human S100A4 binding to myosin IIA peptide; inhibition, % at 10.7 µM; S100A4/TAMRA-MyoIIA peptide fluorescence polarization; actives 0.14% (n = 360,000); P26447;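 active means mean inhibition of at least 70% across replicates, with every replicate also reaching that level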
# Target sequence (P26447 whole entry, looked up): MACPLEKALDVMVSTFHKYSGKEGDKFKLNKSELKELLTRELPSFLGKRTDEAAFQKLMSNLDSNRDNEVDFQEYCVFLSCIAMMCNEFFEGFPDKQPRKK
#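 Test system: S100A4 monomer protein; Medium: HEPES pH 7.2 with CaCl2, KCl, NaCl, DTT, Triton; Probe or stimulus: TAMRA-labelled myosin IIA heavy-chain peptide probe, 5 nM; Doses: one dose per compound; Times: polarization read 5 min after assay mix addition, stable 5–60 min; Benchmarks: neutral control DMSO, positive control TFP.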
# PDI turbidity = PDI (human) enzyme inhibition; inhibition, % at 10 µM; PDI insulin aggregation turbidity, A650, 90 min; actives 0.052% (n = 350,000); P07237; AID 588391;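 active means mean inhibition across replicates of 30% or more, whatever share of single replicates reach that level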
# SIRT5 block = inhibitors of human sirtuin-5 desuccinylase; Purified SirT5, succinyl-peptide AMC, trypsin-coupled fluorescence; inhibition, % at 15 µM; AID 652115; actives 1.1% (n = 330,000); in the data active means inhibition above about 15%
# Target sequence (Q9NXA8 whole entry, looked up): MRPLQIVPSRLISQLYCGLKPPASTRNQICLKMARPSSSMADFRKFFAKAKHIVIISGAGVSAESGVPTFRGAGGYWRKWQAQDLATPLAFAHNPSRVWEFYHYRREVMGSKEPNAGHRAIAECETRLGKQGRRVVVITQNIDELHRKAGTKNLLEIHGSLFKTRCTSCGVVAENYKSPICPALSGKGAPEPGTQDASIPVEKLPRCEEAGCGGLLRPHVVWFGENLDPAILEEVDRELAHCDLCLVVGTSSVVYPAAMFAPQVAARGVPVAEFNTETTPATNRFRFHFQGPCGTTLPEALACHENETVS
# GSIS activator = GLuc luminescence reporter in INS-1E cells, primary screen for activators of glucose-dependent secretion of insulin; INS-1E GLuc reporter insulin secretion, 2-3 h; activation, % at 16.6 µM; actives 0.61% (n = 370,000); AID 743287;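 active means lowest replicate activation of at least 40%, so every replicate reaches that level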;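 further: 0% = median of neutral control wells and 100% = median of IBMX positive control wells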
# ERp5 inh = inhibitors of human ERp5 | Q15084 | ERp5 insulin aggregation, absorbance 650 nm, 90 min | inhibition, % at 9.99 µM | actives 0.05% (n = 350,000);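 active means mean replicate inhibition above about 25%, with every replicate also reaching it, limit read from the data, passing the limit was not always enough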
# * marks the source's active call; other numbers are inactive results; · = not tested or not shown.
SMILES,S100A4 inh HTS,PDI turbidity,SIRT5 block,GSIS activator,ERp5 inh
C[C@@H]1CN([C@@H](C)CO)C(=O)c2ccccc2-c2ccccc2CO[C@@H]1CN(C)C(=O)CCN(C)C,5,·,-3,30,-1
CC1CC(C)CN(S(=O)(=O)c2ccc3c(c2)oc(=O)n3CC(=O)NCc2cccnc2)C1 (stereo not drawn),-2,-4,22*,-13,7
O=C(C[C@@H]1CC[C@@H](NC(=O)Cc2ccccn2)[C@H](CO)O1)NCCCN1CCOCC1,58,·,1,17,4
CCS(=O)(=O)Nc1ccc2c(c1)C(=O)N(C)C[C@H](OC)[C@@H](C)CN(Cc1nccs1)[C@@H](C)CO2,·,·,-4,12,-3
COc1ccc(CCNC(=O)COC(=O)c2ccccc2NCCO)cc1OC,-3,-3,-25,83*,2
Cc1noc(C)c1NC(=O)N[C@H]1CC[C@@H](CC(=O)NCCCN(C)C)O[C@H]1CO,-3,·,16*,1,0
Cc1cccc(S(=O)(=O)N(C)C[C@@H]2OCc3ccccc3-c3c(n(C)c4ccccc34)C(=O)N([C@H](C)CO)C[C@H]2C)c1,·,·,·,-40,·
C/C=C/c1cnc2c(c1)C(=O)N([C@H](C)CO)C[C@@H](C)[C@@H](CN(C)C(=O)Nc1ccc(C(F)(F)F)cc1)O2,7,·,-1,-4,-6
Cc1ccc(Nc2nnc(SCC(=O)c3c(N)n(C4CC4)c(=O)[nH]c3=O)s2)cc1C,-24,-15,-6,4,-6
O=[N+]([O-])c1ccc(Sc2ccncn2)c([N+](=O)[O-])c1,-4,-7,4,84*,-1
C[C@@H]1CN([C@H](C)CO)C(=O)c2cccc(NC(=O)Nc3cccc4ccccc34)c2O[C@H]1CN(C)C(=O)Nc1ccc(C(F)(F)F)cc1,8,·,-3,3,62*
O=C(Cc1ccccc1)N1CC[C@@H]2[C@H]1c1cc(C#Cc3ccccc3)ccc1N[C@@H]2CO,13,·,3,-1,0
C[C@@H]1CN([C@H](C)CO)S(=O)(=O)c2ccc(C3=CCCCC3)cc2O[C@H]1CN(C)S(=O)(=O)c1ccc(F)cc1,0,·,30*,-2,1
Cc1ccccc1C(=O)N1CCC(C(=O)N2CCN(c3ncccn3)CC2)CC1,-6,-3,-1,19,-19
CCCc1cn(CC[C@H]2CC[C@H](NC(=O)C3CCCCC3)[C@@H](CO)O2)nn1,-1,·,3,-3,3
COC(=O)C[C@H]1CC[C@@H]2[C@@H](COc3ccc(NC(=O)c4ccc(OC)cc4)cc3C(=O)N2C)O1,8,·,3,-10,5
COC(=O)C[C@H]1CC[C@@H]2[C@@H](COc3ccc(NC(=O)c4cccc(Cl)c4)cc3C(=O)N2C)O1,7,·,16*,-10,5
CCC(=O)Nc1nnc(Sc2ccc(N(C)C)cc2)s1,·,-1,·,50*,·
COc1ccc2c(c1)C(=O)O[C@@H](c1ccccc1)C[C@@H](O)C(=O)CC2,3,·,20*,6,4
CCCCOc1ccc(-c2nnn(CC(=O)c3c[nH]c4ccccc34)n2)cc1,·,-4,·,94*,·
COC(=O)c1ccc(CSc2nnc(CS(=O)Cc3ccc(Br)cc3)n2-c2ccccc2)cc1 (stereo not drawn),1,3,18*,-44,-6
COc1ccc2c(CN3CCCC3)cc(=O)oc2c1,-3,·,19*,-7,-6
CC1=[N+](C)c2ccc3ccccc3c2C1(C)C,145*,1,0,-4,10
CCOC(=O)CSC1=C(C#N)C(c2sccc2C)C(C(C)=O)=C(C)N1 (stereo not drawn),1,12,34*,-5,-4
COc1ccc(-n2c(=S)[nH]c3ncccc3c2=O)cc1,1,2,15*,27,-5
CC(C)NC(=O)Nc1cccc2c1O[C@H](CN(C)Cc1ccc(-c3ccccc3)cc1)[C@H](C)CN([C@H](C)CO)C2=O,-5,·,-2,-9,-1
COc1ccc(-c2nc(CCNC(=O)c3ccco3)cs2)cc1OC,1,·,-4,89*,-4
CCCCNc1cc(Cl)nc(N)n1,7,1,-2,58*,-1
COc1cc(/C=C2/NC(=O)NC2=O)cc(Br)c1OCc1ccc(C(=O)O)cc1,1,-1,15*,10,0

# High-throughput results as filed in PubChem BioAssay.
